Only some compounds are listed: those with a hit (about 3.5% of all), similar ones and a draw of the others.
MrgX1 antagonist: blocks BAM8-22 activation of human MrgX1 receptor; Q96LB2; MRGX1-HEK293 calcium flux, Fluo-4, BAM8-22 antagonism; active compounds read low; B-score at 10 µM; actives 1.3% (n = 310,000);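 active = calcium-response B-score plate-corrected more than 3 library SD below zero, starting fluorescence within 5 deviations, no agonist response on first addition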;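 also: peak minus trough fluorescence over baseline after final BAM8-22 challenge near maximal dose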
Target sequence (Q96LB2 whole entry, looked up): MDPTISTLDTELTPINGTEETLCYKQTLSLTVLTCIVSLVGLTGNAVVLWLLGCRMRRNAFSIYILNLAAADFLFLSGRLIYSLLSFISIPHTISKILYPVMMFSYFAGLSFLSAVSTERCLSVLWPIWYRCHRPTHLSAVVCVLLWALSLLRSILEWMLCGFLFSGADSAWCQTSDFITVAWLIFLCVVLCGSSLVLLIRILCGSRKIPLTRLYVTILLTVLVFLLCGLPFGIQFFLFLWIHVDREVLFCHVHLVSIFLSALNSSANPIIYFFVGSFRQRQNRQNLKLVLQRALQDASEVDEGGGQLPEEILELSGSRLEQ
RGS4 block: inhibitors of human RGS4; P49798; HEK293 M3R/RGS4 inducible, Fluo-4 calcium flux; active compounds read high; triggered by carbachol at its EC20; B-score at 10 µM; actives 0.45% (n = 310,000);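 active = B-score, a plate-corrected calcium signal, over three deviations above library mean, with baseline fluorescence within five deviations of library mean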;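 also: RGS4 expression induced by doxycycline in cells with stable M3 receptor; B-score is computed from the integrated fluorescence ratio over baseline after carbachol; higher B-score means a larger calcium signal and so more RGS4 inhibition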
Target sequence (P49798 whole entry, looked up): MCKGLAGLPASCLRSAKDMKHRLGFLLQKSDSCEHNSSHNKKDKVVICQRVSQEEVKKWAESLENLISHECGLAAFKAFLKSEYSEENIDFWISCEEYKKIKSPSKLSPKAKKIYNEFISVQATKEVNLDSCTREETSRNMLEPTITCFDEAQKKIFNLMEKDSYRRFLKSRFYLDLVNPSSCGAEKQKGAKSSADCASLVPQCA
RGS4 pot: potentiators or activators of RGS4; actives 0.92% (n = 310,000); HEK293 M3R/inducible RGS4, carbachol calcium flux Fluo4; active compounds read low; B-score at 10 µM;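 active = B-score of the integrated calcium signal more than 4 SD below the library mean, with starting fluorescence not abnormally high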;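 also: negative B-score means reduced calcium response which marks RGS4 activation or potentiation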
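System – HEK293 FlpIn-TREx cells, stable M3R, doxycycline-inducible RGS4 · Reagent – ECmax carbachol challenge · Times – compound preincubation 20 min at room temperature before agonist · Technique – Fluo4 fluorescence kinetic imaging of calcium · Measure – B score of integrated Fluo4 ratio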
MrgX1 agonist: agonists of human MrgX1 receptor. actives 0.44% (n = 310,000). AID 588627. MrgX1-HEK293 cells, Fluo-4 calcium fluorescence, agonist mode; active compounds read high. B-score at 10 µM;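 active = calcium response B-score plate-corrected fluorescence ratio at least 3 library SD, with starting fluorescence B-score inside 5 SD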
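Test system: HEK293 cells stably expressing human MrgX1 receptor; amount: 15,000 cells per well; doses: compound delivered in addition one of three; times: overnight plating before 1 h dye loading; detection: Fluo-4 NW calcium-flux fluorescence, kinetic read; read-out basis: B-scored fluorescence response ratio; controls: positive and negative controls per plate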
MrgX1 PAM: human MrgX1 positive allosteric modulation, primary screen | actives 0.63% (n = 310,000) | B-score at 10 µM | MrgX1-HEK293, Fluo-4 calcium flux, FDSS; active compounds read high | Q96LB2;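 active = plate-corrected calcium response at least 3 library SD above typical, normal starting fluorescence, not activating the receptor alone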;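 also: compound read alongside a low EC10 to EC30 dose of BAM8-22 agonist; peak minus trough fluorescence over baseline measured at the second addition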
RGS4 inh valid: validation of RGS4 inhibitors; shares compounds with RGS4 block; HEK293 M3R/RGS4, carbachol calcium Fluo-4 fluorescence; carbachol added at its EC20; 0 = buffer wells, 100 = carbachol control; calcium response, % at 10 µM; actives 65% (n = 1,700); AID 492999;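 active = duplicate-averaged calcium response above the buffer-only control mean plus 5 SD of those controls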;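 also: integrated fluorescence ratio F max minus min over baseline F0; higher response in RGS4-induced cells means RGS4 inhibition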
M3R Ca ctr: counter-screen for RGS4 inhibitors: effect in non-induced cells; activity (percent), % at 10 µM; AID 493000; HEK293 M3R non-induced, carbachol calcium Fluo-4; submaximal (EC20) carbachol stimulus; buffer wells 0%, carbachol control wells 100%; actives 20% (n = 1,900); shares compounds with RGS4 block; call rule not given here;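 also: RGS4 induction absent so cells express M3R without RGS4; higher means more calcium signal and flags a non-specific hit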
M3R basal Ca ctr: second RGS4 inhibitor counter-screen in uninduced cells lacking carbachol; shares compounds with RGS4 block; HEK293 M3R/RGS4 non-induced, Fluo-4 calcium, no carbachol; normalised: buffer wells 0%, carbachol wells 100%; calcium response (agonist-mode artifact), % at 10 µM; actives 22% (n = 1,900);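 active = duplicate-averaged calcium rise in uninduced cells above buffer wells' mean plus 5 SD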
Numbers without * were called inactive; i = inactive; · = no result given.

SMILES	MrgX1 antagonist	RGS4 block	RGS4 pot	MrgX1 agonist	MrgX1 PAM	RGS4 inh valid	M3R Ca ctr	M3R basal Ca ctr
CC(NC(=O)c1cccnc1Sc1ccccc1)c1ccc(S(N)(=O)=O)cc1 (stereo not drawn)	i	i	i	i	i	·	·	·
O=C1NC[C@@H](Cc2cccc3ccccc23)N(CCC23CC4CC(CC(C4)C2)C3)C1=O	i	4.84*	i	i	i	11.5%*	32.0%*	i
CN1CCN(C(=O)C2CCC(=O)N(CCc3cccc(F)c3)C2)CC1 (stereo not drawn)	i	i	i	i	i	·	·	·
COc1cc(/C=C2/NC(=O)N(c3cccc(Cl)c3)C2=O)ccc1O	i	i	i	i	i	·	·	·
Cc1cccc(NC2=NCC(=O)N2Cc2ccccc2)c1	i	i	i	i	i	·	32.0%*	i
CC1CC(C)CN(CCCNC(=O)C2CCN(c3nnc(-n4cccc4)s3)CC2)C1 (stereo not drawn)	i	i	i	i	i	·	·	·
O=C(c1ccco1)N(Cc1ccc([N+](=O)[O-])cc1)c1ccc(Cl)cc1	i	i	i	i	i	·	·	·
COc1cc(/C=C2/C(=O)ON=C2c2ccccc2)ccc1O	i	11.2*	i	27.7*	i	38.0%*	i	97.0%*
Cc1ccc(-n2ccc(=O)c(C(=O)Nc3ccc(S(=O)(=O)Nc4onc(C)c4C)cc3)n2)cc1	i	i	i	i	i	·	i	i
Cc1ccc(N(CC(O)CN2CCCCC2)S(=O)(=O)c2ccccc2)cc1 (stereo not drawn)	i	i	i	i	i	·	·	·
O=C(CSCC(=O)N1CCCCC1)Nc1nc(-c2ccc(Cl)s2)cs1	i	9.34*	i	i	i	i	i	i
O=C1c2cccc3c([N+](=O)[O-])c(O)cc(c23)C(=O)N1Nc1ccccc1	i	6.3*	i	i	i	11.5%*	i	i
Cc1ccc(Nc2c(-c3ccc(C)o3)nc3cnccn23)cc1	i	i	i	i	i	i	i	i
COCc1c(C(=O)N/N=C/c2ccc(C)o2)nnn1-c1nonc1N	i	i	i	i	i	·	·	·
COc1cc(CNn2cn[nH]c2=S)cc(Cl)c1OCc1ccccc1	i	i	i	i	i	·	·	·
O=c1ccc2cc3c(-c4ccccc4)coc3cc2o1	i	i	i	i	i	·	·	·
COc1ccc(CCNC(=O)C(C)OC(=O)c2nsc(Cl)c2Cl)cc1OC (stereo not drawn)	i	i	i	i	i	·	·	·
Cc1ccc(C(C2C(=O)CC(C)(C)CC2=O)C2C(=O)CC(C)(C)CC2=O)s1	i	24.5*	i	i	i	17.0%*	i	i
Cc1[nH]nc(-c2ccc(O)cc2O)c1-c1ccc(Cl)cc1	i	28*	i	i	i	54.5%*	i	32.0%*
CCOc1cc(-c2nccc3cc(OC)c(OC)cc23)cc(OCC)c1OCC	i	i	i	i	i	·	·	·
Cc1ccc(S(=O)(=O)N2CCN(C(=O)Cc3c(F)cccc3Cl)CC2)cc1	i	i	i	i	i	·	·	·
CCOc1ccc(OCc2ccc(C(=O)N3CCCCC3)o2)cc1	i	i	i	i	i	·	·	·
Cc1ccc(NC2=C(N3CCCCC3)C(=O)c3ccccc3C2=O)cc1	i	i	i	i	i	·	·	·
CCC[C@H](CN[C@@H](CNC)[C@H](C)CC)NCCc1cc(C(F)(F)F)cc(C(F)(F)F)c1	i	i	i	i	i	·	·	·
COC(=O)C(C)Sc1nc2c(c(=O)[nH]c(=O)n2C)n1CCC(C)C (stereo not drawn)	i	5.69*	i	i	i	26.5%*	56.0%*	i
SMILES	MrgX1 antagonist	RGS4 block	RGS4 pot	MrgX1 agonist	MrgX1 PAM	RGS4 inh valid	M3R Ca ctr	M3R basal Ca ctr
Cc1ccc(O)c(N/C=C/C(=O)c2ccc(F)cc2)c1	i	i	i	i	i	·	·	·
CC(NC(=O)/C(C#N)=C/c1ccc(Cl)c([N+](=O)[O-])c1)c1ccccc1 (stereo not drawn)	i	49.3*	i	i	8.91*	22.5%*	i	31.0%*
Cc1csc(NC(=O)c2nn(C)c(C)c2[N+](=O)[O-])n1	i	i	i	i	i	·	·	·
CC(C)(C)c1ccc(-c2nc(NCc3cccnc3)c3ccccc3n2)cc1	i	8.63*	i	i	i	18.0%*	i	i
Cc1cccc(C)c1N/C=C/c1onc(C)c1[N+](=O)[O-]	i	i	i	i	i	·	·	·
COc1ccc(-c2c(-c3ccc(OCC(=O)NN)cc3O)n[nH]c2C)cc1OC	i	i	i	i	i	·	·	·
CCc1nn(C(C)C(=O)NC2CCCCCC2)c(=O)c2cc3occc3n12 (stereo not drawn)	i	i	i	i	i	·	·	·
Cc1ccc(C(=O)NCc2ccco2)cc1[N+](=O)[O-]	i	i	i	i	i	·	·	·
COc1cccc(CNC(=O)CSc2nnc3c(n2)[nH]c2ccc(C)cc23)c1	i	i	i	i	i	·	·	·
Cc1ccc(S(=O)(=O)Nc2nnc(C3CCCCC3)s2)cc1	i	i	i	i	i	·	·	·
O=C(N/N=C/c1c[nH]c2ccccc12)c1[nH]c2ccc(Br)cc2c1-c1ccccc1	·	6.95*	i	·	·	18.0%*	28.5%*	i
COc1ccccc1C(CNc1nc(C(F)(F)F)nc2ccccc12)N(C)C (stereo not drawn)	i	i	i	i	i	·	·	·
O=C1C(Cl)=C(N2CCC(C(=O)O)CC2)C(=O)c2ccccc21	i	8.76*	i	i	14.6*	39.0%*	i	i
Cc1ccc(/C=C/C(=O)c2ccccc2O)cc1	i	i	i	i	i	·	·	·

Compound activity deposited in PubChem by Johns Hopkins Ion Channel Center.
